From ChEMBL document CHEMBL5058577, “EUbOPEN Chemogenomics Library 2 (Multiplex)” (2022)

System: Fibroblast
Experiment: Multiplex assay against human fibroblast
Format: toxicity, cell-based
Summary of the method: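 Four dyes were applied at seeding to live cells: Hoechst33342, BioTracker Green Microtubule Cytoskeleton Dye, MitoTracker Red and Annexin V Alexa Fluor 680. Imaging after compound addition used a CQ1 microscope at 37°C and 5% CO2. CellPathfinder machine-learning gating then sorted cells into Hoechst high-intensity objects or normal cells, normal cells into healthy, pyknosed or fragmented nuclei, and pyknosed cells into mitotic or apoptotic, with tubulin, mitochondrial-mass and membrane-permeability phenotypes given as per cents of healthy-nucleus cells.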

[1] = 12 h, 1 µM, compound concentration 1 uM, replicate 1
[2] = 12 h, 1 µM, compound concentration 1 uM, replicate 2
[3] = 12 h, 10 µM, compound concentration 10 uM, replicate 1
[4] = 12 h, 10 µM, compound concentration 10 uM, replicate 2
[5] = 24 h, 1 µM, compound concentration 1 uM, replicate 1
[6] = 24 h, 1 µM, compound concentration 1 uM, replicate 2
[7] = 24 h, 10 µM, compound concentration 10 uM, replicate 1
[8] = 24 h, 10 µM, compound concentration 10 uM, replicate 2
[9] = 48 h, 1 µM, compound concentration 1 uM, replicate 1
[10] = 48 h, 1 µM, compound concentration 1 uM, replicate 2
[11] = 48 h, 10 µM, compound concentration 10 uM, replicate 1
[12] = 48 h, 10 µM, compound concentration 10 uM, replicate 2

Question: How did the “Population Apoptotic (%)” value [1] turn out when `CC(C)COc1ccc(CNC(=O)N(Cc2ccc(F)cc2)C2CCN(C)CC2)cc1` [PIMAVANSERIN] was run?
Answer: 65%

Question: What about the “Population Fragmented Nuclei (%)” value [1] of the same molecule?
Answer: 24%

Question: What about the “Population Healthy Nuclei (%)” value [1] of the same molecule?
Answer: 62%

Question: And the “Population Hoechst High Intensity Objects (%)” value [1]?
Answer: 0%

Question: What about the “Population Membrane Permeable-Phenotype (%)” value [1] of the same molecule?
Answer: 0%

Question: What about the “Population Mitochondria Different-Phenotype (%)” value [1] of the same molecule?
Answer: 12%

Question: What about the “Population Mitotic Cells (%)” value [1] of the same molecule?
Answer: 34%

Question: What about the “Population Normal (%)” value [1] of the same molecule?
Answer: 100%

Question: And the “Population Pyknosed Nuclei (%)” value [1]?
Answer: 12%

Question: What about the “Population Tubulin-Different-Phenotype (%)” value [1] of the same molecule?
Answer: 35%

Question: And the “Total Cell Count” value [1]?
Answer: 179

Question: And the “Population Apoptotic (%)” value [2]?
Answer: 61%

Question: And the “Population Fragmented Nuclei (%)” value [2]?
Answer: 40%

Question: And the “Population Healthy Nuclei (%)” value [2]?
Answer: 42%

Question: And the “Population Hoechst High Intensity Objects (%)” value [2]?
Answer: 1%

Question: What about the “Population Membrane Permeable-Phenotype (%)” value [2] of the same molecule?
Answer: 7%

Question: And the “Population Mitochondria Different-Phenotype (%)” value [2]?
Answer: 4%

Question: What about the “Population Mitotic Cells (%)” value [2] of the same molecule?
Answer: 38%

Question: What about the “Population Normal (%)” value [2] of the same molecule?
Answer: 98%

Question: What about the “Population Pyknosed Nuclei (%)” value [2] of the same molecule?
Answer: 16%

Question: And the “Population Tubulin-Different-Phenotype (%)” value [2]?
Answer: 82%

Question: And the “Total Cell Count” value [2]?
Answer: 160

Question: And the “Population Apoptotic (%)” value [3]?
Answer: 56%

Question: What about the “Population Fragmented Nuclei (%)” value [3] of the same molecule?
Answer: 18%

Question: What about the “Population Healthy Nuclei (%)” value [3] of the same molecule?
Answer: 65%

Question: And the “Population Hoechst High Intensity Objects (%)” value [3]?
Answer: 1%

Question: And the “Population Membrane Permeable-Phenotype (%)” value [3]?
Answer: 0%

Question: What about the “Population Mitochondria Different-Phenotype (%)” value [3] of the same molecule?
Answer: 42%

Question: And the “Population Mitotic Cells (%)” value [3]?
Answer: 43%

Question: What about the “Population Normal (%)” value [3] of the same molecule?
Answer: 98%

Question: What about the “Population Pyknosed Nuclei (%)” value [3] of the same molecule?
Answer: 16%

Question: And the “Population Tubulin-Different-Phenotype (%)” value [3]?
Answer: 93%

Question: What about the “Total Cell Count” value [3] of the same molecule?
Answer: 185

Question: And the “Population Apoptotic (%)” value [4]?
Answer: 51%

Question: And the “Population Fragmented Nuclei (%)” value [4]?
Answer: 31%

Question: And the “Population Healthy Nuclei (%)” value [4]?
Answer: 42%

Question: What about the “Population Hoechst High Intensity Objects (%)” value [4] of the same molecule?
Answer: 4%

Question: And the “Population Membrane Permeable-Phenotype (%)” value [4]?
Answer: 2%

Question: What about the “Population Mitochondria Different-Phenotype (%)” value [4] of the same molecule?
Answer: 32%

Question: What about the “Population Mitotic Cells (%)” value [4] of the same molecule?
Answer: 48%

Question: What about the “Population Normal (%)” value [4] of the same molecule?
Answer: 95%

Question: What about the “Population Pyknosed Nuclei (%)” value [4] of the same molecule?
Answer: 26%

Question: What about the “Population Tubulin-Different-Phenotype (%)” value [4] of the same molecule?
Answer: 81%

Question: And the “Population Apoptotic (%)” value [5]?
Answer: 60%

Question: And the “Population Fragmented Nuclei (%)” value [5]?
Answer: 21%

Question: And the “Population Healthy Nuclei (%)” value [5]?
Answer: 65%

Question: What about the “Population Hoechst High Intensity Objects (%)” value [5] of the same molecule?
Answer: 2%

Question: What about the “Population Membrane Permeable-Phenotype (%)” value [5] of the same molecule?
Answer: 1%

Question: And the “Population Mitochondria Different-Phenotype (%)” value [5]?
Answer: 5%

Question: And the “Population Mitotic Cells (%)” value [5]?
Answer: 39%

Question: What about the “Population Normal (%)” value [5] of the same molecule?
Answer: 97%

Question: And the “Population Pyknosed Nuclei (%)” value [5]?
Answer: 12%

Question: And the “Population Tubulin-Different-Phenotype (%)” value [5]?
Answer: 47%

Question: What about the “Total Cell Count” value [5] of the same molecule?
Answer: 186

Question: What about the “Population Apoptotic (%)” value [6] of the same molecule?
Answer: 52%

Question: And the “Population Fragmented Nuclei (%)” value [6]?
Answer: 39%

Question: And the “Population Healthy Nuclei (%)” value [6]?
Answer: 46%

Question: And the “Population Membrane Permeable-Phenotype (%)” value [6]?
Answer: 4%

Question: What about the “Population Mitochondria Different-Phenotype (%)” value [6] of the same molecule?
Answer: 9%

Question: And the “Population Mitotic Cells (%)” value [6]?
Answer: 47%

Question: And the “Population Pyknosed Nuclei (%)” value [6]?
Answer: 13%

Question: And the “Population Tubulin-Different-Phenotype (%)” value [6]?
Answer: 76%

Question: And the “Total Cell Count” value [6]?
Answer: 157

Question: And the “Population Apoptotic (%)” value [7]?
Answer: 83%

Question: What about the “Population Fragmented Nuclei (%)” value [7] of the same molecule?
Answer: 13%

Question: And the “Population Healthy Nuclei (%)” value [7]?
Answer: 67%

Question: And the “Population Hoechst High Intensity Objects (%)” value [7]?
Answer: 4%

Question: And the “Population Membrane Permeable-Phenotype (%)” value [7]?
Answer: 0%

Question: And the “Population Mitochondria Different-Phenotype (%)” value [7]?
Answer: 41%

Question: And the “Population Mitotic Cells (%)” value [7]?
Answer: 16%

Question: And the “Population Normal (%)” value [7]?
Answer: 95%

Question: And the “Population Pyknosed Nuclei (%)” value [7]?
Answer: 18%

Question: What about the “Population Tubulin-Different-Phenotype (%)” value [7] of the same molecule?
Answer: 92%

Question: What about the “Total Cell Count” value [7] of the same molecule?
Answer: 170

Question: What about the “Population Apoptotic (%)” value [8] of the same molecule?
Answer: 69%

Question: And the “Population Fragmented Nuclei (%)” value [8]?
Answer: 27%

Question: And the “Population Healthy Nuclei (%)” value [8]?
Answer: 50%

Question: And the “Population Hoechst High Intensity Objects (%)” value [8]?
Answer: 8%

Question: And the “Population Membrane Permeable-Phenotype (%)” value [8]?
Answer: 3%

Question: And the “Population Mitochondria Different-Phenotype (%)” value [8]?
Answer: 38%

Question: And the “Population Mitotic Cells (%)” value [8]?
Answer: 30%

Question: What about the “Population Normal (%)” value [8] of the same molecule?
Answer: 91%

Question: And the “Population Pyknosed Nuclei (%)” value [8]?
Answer: 21%

Question: And the “Population Tubulin-Different-Phenotype (%)” value [8]?
Answer: 96%

Question: And the “Total Cell Count” value [8]?
Answer: 167

Question: And the “Population Apoptotic (%)” value [9]?
Answer: 88%

Question: And the “Population Fragmented Nuclei (%)” value [9]?
Answer: 27%

Question: And the “Population Healthy Nuclei (%)” value [9]?
Answer: 62%

Question: And the “Population Hoechst High Intensity Objects (%)” value [9]?
Answer: 3%

Question: What about the “Population Membrane Permeable-Phenotype (%)” value [9] of the same molecule?
Answer: 1%

Question: What about the “Population Mitochondria Different-Phenotype (%)” value [9] of the same molecule?
Answer: 3%

Question: What about the “Population Mitotic Cells (%)” value [9] of the same molecule?
Answer: 11%

Question: And the “Population Normal (%)” value [9]?
Answer: 96%

Question: What about the “Population Pyknosed Nuclei (%)” value [9] of the same molecule?
Answer: 9%

Question: What about the “Population Tubulin-Different-Phenotype (%)” value [9] of the same molecule?
Answer: 45%

Question: What about the “Total Cell Count” value [9] of the same molecule?
Answer: 204

Question: What about the “Population Apoptotic (%)” value [10] of the same molecule?
Answer: 52%

Question: What about the “Population Fragmented Nuclei (%)” value [10] of the same molecule?
Answer: 44%

Question: And the “Population Healthy Nuclei (%)” value [10]?
Answer: 44%

Question: What about the “Population Hoechst High Intensity Objects (%)” value [10] of the same molecule?
Answer: 5%

Question: What about the “Population Membrane Permeable-Phenotype (%)” value [10] of the same molecule?
Answer: 4%

Question: What about the “Population Mitochondria Different-Phenotype (%)” value [10] of the same molecule?
Answer: 12%

Question: And the “Population Mitotic Cells (%)” value [10]?
Answer: 47%

Question: And the “Population Normal (%)” value [10]?
Answer: 94%

Question: What about the “Population Pyknosed Nuclei (%)” value [10] of the same molecule?
Answer: 10%

Question: What about the “Population Tubulin-Different-Phenotype (%)” value [10] of the same molecule?
Answer: 64%

Question: And the “Total Cell Count” value [10]?
Answer: 167

Question: And the “Population Apoptotic (%)” value [11]?
Answer: 92%

Question: And the “Population Fragmented Nuclei (%)” value [11]?
Answer: 15%

Question: And the “Population Healthy Nuclei (%)” value [11]?
Answer: 67%

Question: What about the “Population Hoechst High Intensity Objects (%)” value [11] of the same molecule?
Answer: 12%

Question: What about the “Population Membrane Permeable-Phenotype (%)” value [11] of the same molecule?
Answer: 0%

Question: What about the “Population Mitochondria Different-Phenotype (%)” value [11] of the same molecule?
Answer: 44%

Question: What about the “Population Mitotic Cells (%)” value [11] of the same molecule?
Answer: 8%

Question: What about the “Population Normal (%)” value [11] of the same molecule?
Answer: 87%

Question: What about the “Population Pyknosed Nuclei (%)” value [11] of the same molecule?
Answer: 17%

Question: And the “Population Tubulin-Different-Phenotype (%)” value [11]?
Answer: 91%

Question: And the “Total Cell Count” value [11]?
Answer: 163

Question: And the “Population Apoptotic (%)” value [12]?
Answer: 75%

Question: What about the “Population Fragmented Nuclei (%)” value [12] of the same molecule?
Answer: 30%

Question: What about the “Population Healthy Nuclei (%)” value [12] of the same molecule?
Answer: 53%

Question: What about the “Population Hoechst High Intensity Objects (%)” value [12] of the same molecule?
Answer: 6%

Question: What about the “Population Membrane Permeable-Phenotype (%)” value [12] of the same molecule?
Answer: 3%

Question: And the “Population Mitochondria Different-Phenotype (%)” value [12]?
Answer: 41%

Question: What about the “Population Mitotic Cells (%)” value [12] of the same molecule?
Answer: 25%

Question: What about the “Population Normal (%)” value [12] of the same molecule?
Answer: 93%

Question: What about the “Population Pyknosed Nuclei (%)” value [12] of the same molecule?
Answer: 16%

Question: And the “Population Tubulin-Different-Phenotype (%)” value [12]?
Answer: 92%

Question: What about the “Total Cell Count” value [12] of the same molecule?
Answer: 159
